Source: ChEMBL document CHEMBL2062496, “Identification of a sirtuin 3 inhibitor that displays selectivity over sirtuin 1 and 2” (Eur J Med Chem, 2012)
Activity calls are given as the source filed them. The rule behind the calls is not given here.

What was measured:
[1] = biological target: T1, NAD-dependent protein deacetylase sirtuin-1 (Homo sapiens) (UniProt Q96EB6); test: Inhibition of human SIRT1 assessed as enzyme activity using Fluor-de-Lys as substrate at 1 mM by fluorometry; set-up: scale not given: the % may be the effect or the level left
T1 sequence (whole entry): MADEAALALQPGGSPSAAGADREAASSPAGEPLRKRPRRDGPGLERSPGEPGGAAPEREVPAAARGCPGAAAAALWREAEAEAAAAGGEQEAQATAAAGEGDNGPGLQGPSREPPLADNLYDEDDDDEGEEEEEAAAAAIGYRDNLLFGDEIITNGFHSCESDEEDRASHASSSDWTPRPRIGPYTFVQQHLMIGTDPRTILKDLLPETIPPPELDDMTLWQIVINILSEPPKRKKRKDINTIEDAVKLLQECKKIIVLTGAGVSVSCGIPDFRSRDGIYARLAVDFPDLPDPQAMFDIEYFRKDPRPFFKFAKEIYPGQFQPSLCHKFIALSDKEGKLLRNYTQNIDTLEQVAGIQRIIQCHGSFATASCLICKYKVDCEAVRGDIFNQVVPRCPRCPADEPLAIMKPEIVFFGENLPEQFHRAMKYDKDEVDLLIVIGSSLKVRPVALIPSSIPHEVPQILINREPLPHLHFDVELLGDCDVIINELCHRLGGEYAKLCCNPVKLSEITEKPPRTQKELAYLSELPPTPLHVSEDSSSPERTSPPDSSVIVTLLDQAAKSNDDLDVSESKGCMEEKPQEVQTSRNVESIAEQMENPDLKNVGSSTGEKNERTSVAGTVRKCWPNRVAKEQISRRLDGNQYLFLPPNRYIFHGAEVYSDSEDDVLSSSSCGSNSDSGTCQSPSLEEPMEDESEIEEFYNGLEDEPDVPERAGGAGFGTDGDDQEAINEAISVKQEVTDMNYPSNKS
In short: (§1)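 Commercial Fluor-de-Lys kit, substrate human p53 379–382 peptide (Arg-His-Lys-Lys(Ac)). Human Sirt1 or Sirt2 was incubated with substrate, NAD+ and compound at 1 mM, also tested at 100 µM. Fluorescence scales with Lys382 deacetylation. Activity is expressed relative to control, mean ± S.E.M. of 3–4 replicates.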

[2] = biological target: T1, NAD-dependent protein deacetylase sirtuin-1 (Homo sapiens); test: Inhibition of human SIRT1 assessed as enzyme activity using Fluor-de-Lys as substrate at 100 uM by fluorometry; in short: as §1
HOP-92 = test: Growth of human HOP92 cells assessed as cell growth at 10 uM after 48 hrs by MTT assay; settings: HOP-92, 48 h
OVCAR-4 = test: Growth of human OVCAR4 cells assessed as cell growth at 10 uM after 48 hrs by MTT assay; settings: OVCAR-4, 48 h
CCRF-CEM = test: Growth of human CCRF-CEM cells assessed as cell growth at 10 uM after 48 hrs by MTT assay
NCI-H322M = test: Growth of human NCI-H322M cells assessed as cell growth at 10 uM after 48 hrs by MTT assay
MDA-MB-468 = test: Growth of human MDA-MB-468 cells assessed as cell growth at 10 uM after 48 hrs by MTT assay; settings: MDA-MB-468, 48 h
K562 = test: Growth inhibition of human K562 cells assessed as cell growth at 10 uM after 48 hrs by MTT assay; values are per cent of control; settings: K562, 48 h
EKVX = test: Growth inhibition of human EKVX cells assessed as cell growth at 10 uM after 48 hrs by MTT assay; values are per cent of control
HCT-15 = test: Growth inhibition of human HCT15 cells assessed as cell growth at 10 uM after 48 hrs by MTT assay; values are per cent of control; settings: HCT-15, 48 h
SF-539 = test: Growth inhibition of human SF539 cells assessed as cell growth at 10 uM after 48 hrs by MTT assay; values are per cent of control; settings: SF-539, 48 h
BT-549 = test: Growth inhibition of human BT549 cells assessed as cell growth at 10 uM after 48 hrs by MTT assay; values are per cent of control; settings: BT-549, 48 h
IGROV-1 = test: Growth inhibition of human IGROV1 cells assessed as cell growth at 10 uM after 48 hrs by MTT assay; values are per cent of control; settings: IGROV-1, 48 h
NCI-H23 = test: Growth inhibition of human NCI-H23 cells assessed as cell growth at 10 uM after 48 hrs by MTT assay; values are per cent of control; settings: NCI-H23, 48 h
UACC-257 = test: Growth inhibition of human UACC257 cells assessed as cell growth at 10 uM after 48 hrs by MTT assay; values are per cent of control; settings: UACC-257, 48 h
[3] = Growth inhibition of human Hs 578T cells assessed as cell growth at 10 uM after 48 hrs by MTT assay; values are per cent of control
HCC 2998 = test: Growth inhibition of human HCC2998 cells assessed as cell growth at 10 uM after 48 hrs by MTT assay; values are per cent of control; settings: HCC 2998, 48 h
NCI-H460 = test: Growth inhibition of human NCI-H460 cells assessed as cell growth at 10 uM after 48 hrs by MTT assay; values are per cent of control; settings: NCI-H460, 48 h
Malme-3M = test: Growth inhibition of human MALME-3M cells assessed as cell growth at 10 uM after 48 hrs by MTT assay; values are per cent of control
SK-MEL-5 = test: Growth inhibition of human SK-MEL-5 cells assessed as cell growth at 10 uM after 48 hrs by MTT assay; values are per cent of control; settings: SK-MEL-5, 48 h
SK-MEL-28 = test: Growth inhibition of human SK-MEL-28 cells assessed as cell growth at 10 uM after 48 hrs by MTT assay; values are per cent of control; settings: SK-MEL-28, 48 h
[4] = Growth inhibition of human NCI-ADR-RES cells assessed as cell growth at 10 uM after 48 hrs by MTT assay; values are per cent of control

For `c1cncc(-c2cnn[nH]2)c1`, the Activity [1] was 88%, the inhibition [2] was “inactive” and the growth, % of control at 10 µM (HOP-92) was 80.8%. It also gave a growth, % of control at 10 µM (OVCAR-4) of 47.4%, a growth, % of control at 10 µM (CCRF-CEM) of 24.8% and a growth, % of control at 10 µM (NCI-H322M) of 104%. The growth, % of control at 10 µM (MDA-MB-468) was 104%, the growth, % of control at 10 µM (K562) was 75.2% and the growth, % of control at 10 µM (EKVX) was 76.4%. The growth, % of control at 10 µM (HCT-15) was 69.2%, the growth, % of control at 10 µM (SF-539) was 106% and the growth, % of control at 10 µM (BT-549) was 97.7%. For the same molecule, the growth, % of control at 10 µM (IGROV-1) was 113%, the growth, % of control at 10 µM (NCI-H23) was 89.6% and the growth, % of control at 10 µM (UACC-257) was 90.3%. For the same molecule, the growth, % of control at 10 µM [3] was 118%, the growth, % of control at 10 µM (HCC 2998) was 77.3% and the growth, % of control at 10 µM (NCI-H460) was 115%. It also gave a growth, % of control at 10 µM (Malme-3M) of 99%, a growth, % of control at 10 µM (SK-MEL-5) of 103% and a growth, % of control at 10 µM (SK-MEL-28) of 106%. The growth, % of control at 10 µM [4] was 71.3%.
